Measured values pooled from the literature.
Target: Mitogen-activated protein kinase kinase kinase kinase 2 (MAP4K2, Homo sapiens, UniProt Q12851)
Sequence (Q12851 1-820, as in one of the studies): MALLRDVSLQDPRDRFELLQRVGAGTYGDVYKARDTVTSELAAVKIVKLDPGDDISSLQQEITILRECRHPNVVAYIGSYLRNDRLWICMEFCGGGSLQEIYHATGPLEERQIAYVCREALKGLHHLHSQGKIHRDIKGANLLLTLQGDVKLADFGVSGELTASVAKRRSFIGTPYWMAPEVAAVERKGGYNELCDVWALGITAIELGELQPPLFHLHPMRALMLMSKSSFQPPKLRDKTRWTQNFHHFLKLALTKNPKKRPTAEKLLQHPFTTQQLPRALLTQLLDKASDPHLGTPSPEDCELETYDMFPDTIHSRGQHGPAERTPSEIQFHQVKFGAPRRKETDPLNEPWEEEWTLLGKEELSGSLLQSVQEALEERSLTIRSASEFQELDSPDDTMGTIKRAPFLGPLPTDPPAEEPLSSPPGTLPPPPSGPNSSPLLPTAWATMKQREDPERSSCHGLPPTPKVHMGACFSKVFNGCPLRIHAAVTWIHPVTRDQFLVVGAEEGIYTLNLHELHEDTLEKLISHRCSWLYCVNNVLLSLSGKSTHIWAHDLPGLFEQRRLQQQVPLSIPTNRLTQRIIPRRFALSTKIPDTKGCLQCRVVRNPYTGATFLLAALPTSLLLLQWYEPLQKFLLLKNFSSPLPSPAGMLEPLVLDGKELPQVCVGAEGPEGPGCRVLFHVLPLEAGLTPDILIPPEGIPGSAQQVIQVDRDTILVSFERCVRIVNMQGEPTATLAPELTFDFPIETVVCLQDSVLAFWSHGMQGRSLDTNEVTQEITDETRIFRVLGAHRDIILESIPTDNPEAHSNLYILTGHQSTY

Compound	observed	action	technique	concentration	endpoint	result
O=C1NC(=O)c2cc(Nc3ccc(F)cc3)c(Nc3ccc(F)cc3)cc21	cell-free assay	–	–	0.5 µM	remaining signal	98.2%
CN1CCN(C(=O)c2ccc3cc(CCNc4ccnc5ccc(C#N)cc45)ccc3c2)CC1	binding	–	competition with immobilised ligand	2 µM	inhibition	> 35%
Cc1cc(NC(=O)c2cccc3cc(-c4cccc5[nH]nc(N)c45)ccc23)ccc1F	enzyme activity	inhibitor	–	0.1 µM	activity vs control	88%
CSc1cccnc1N1CCN(Cc2nc3ccccc3[nH]2)CC1	cell-free assay	–	competition with immobilised ligand	1 µM	remaining binding	100%
COc1cc(Nc2c(C#N)cnc3cc(OCCCN4CCN(C)CC4)c(OC)cc23)c(Cl)cc1Cl	cell-free assay	–	–	0.5 µM	remaining signal	3.16%
COc1cc2ncnc(Nc3ccc(Oc4ccccc4)cc3C)c2cc1OC	enzyme activity	inhibitor	–	1 µM	inhibition	2%
O=c1nc(-c2ccccn2)sc2ccccc12	binding	–	competition with immobilised ligand	1 µM	remaining binding	100%
Cc1ccc(Nc2nccc(N(C)c3ccc4c(C)n(C)nc4c3)n2)cc1S(N)(=O)=O	enzyme activity	inhibitor	–	0.3 µM	inhibition	16%
Oc1cccc(-c2nc(N3CCOCC3)c3oc4ncccc4c3n2)c1	enzyme activity	inhibitor	–	10 µM	remaining activity	91%
O=C1NC(c2ccccn2)Sc2ccccc21 (centres unmarked)	cell-free assay	–	competition with immobilised ligand	1 µM	remaining binding	83%
Cc1sc(C(=O)NC2COC2)cc1-n1cc(NC(=O)Nc2c(F)cccc2Cl)cn1	enzyme activity	inhibitor	–	10 µM	remaining activity	90.2%
COc1cc(Cl)c(C(=O)N[C@@H](CN[C@H]2CC[C@@H](N)CC2)Cc2ccc(C#N)cc2)cc1-c1ccc(CN[C@H](C)c2ccc(C)cc2)o1	enzyme activity	inhibitor	–	1 µM	remaining activity	94%
Cc1ccc(NC(=O)c2ccc(C)c(C(F)(F)F)c2)cc1C#Cc1nn(C2CCC(O)CC2)c2ncnc(N)c12 (centres unmarked)	cell-free assay	–	–	10 µM	remaining signal	49%
O=C1Nc2ccc(Cl)cc2C1=Cc1cc(Cl)c(O)c(Cl)c1	cell-free assay	–	–	0.5 µM	remaining signal	62.6%
Cc1cc(NC(=O)c2cccc(S(F)(F)(F)(F)F)c2)cc(-n2ccn3nc(-c4cccnc4)cc23)c1	cell-free assay	–	competition with immobilised ligand	1 µM	remaining binding	100%
COc1cc(/C=C/C(=O)CC(=O)/C=C/c2ccc(O)c(OC)c2)ccc1O	enzyme activity	inhibitor	–	1 µM	activity vs control	103%
CCc1ccccc1C(=O)Nc1n[nH]c2c(C)c(F)c(C3C(C#N)=C(C)N(C)C(C)=C3C#N)cc12	cell-free assay	–	competition with immobilised ligand	1 µM	remaining binding	100%
CC(C)(C)c1nc(-c2cccc(NS(=O)(=O)c3c(F)cccc3F)c2F)c(-c2ccnc(N)n2)s1	enzyme activity	inhibitor	radiometric	1 µM	remaining activity	115%
COc1cc(Nc2cnc(C#N)c(O[C@H](C)CN(C)C)n2)ncc1-c1cnn(C)c1	enzyme activity	inhibitor	radiometric	1 µM	remaining activity	102%
CNC(=O)c1cc(Oc2ccc(NC(=O)Nc3ccc(Cl)c(C(F)(F)F)c3)cc2)ccn1	enzyme activity	inhibitor	–	10 µM	inhibition	46%
FC(F)(F)Oc1cccc(-c2cnc3ccc(-c4ccncc4)nn23)c1	enzyme activity	inhibitor	radiometric	1 µM	activity vs control	37%
FC(F)c1nc2ccccc2n1-c1nc(N2CCOCC2)nc(N2CCOCC2)n1	enzyme activity	inhibitor	–	10 µM	remaining activity	104%
Cc1nc(N2CC[C@@H](O)C2)ncc1-c1cc(C(F)(F)F)cc2[nH]ncc12	binding	–	competition with immobilised ligand	1 µM	remaining binding	76%
CCN(CC)CCNC(=O)c1c(C)[nH]c(/C=C2\C(=O)Nc3ccc(F)cc32)c1C	enzyme activity	inhibitor	–	10 µM	inhibition	92%
O=C(Nc1cccnn1)N1CCC(=Cc2cccc(Oc3ccc(C(F)(F)F)cn3)c2)CC1	cell-free assay	–	competition with immobilised ligand	1 µM	remaining binding	100%
Cc1ccc(C(=O)Nc2ccc(CN3CCN(C)CC3)c(C(F)(F)F)c2)cc1C#Cc1cnc2cccnn12	enzyme activity	inhibitor	–	23.5 nM	remaining activity	4.9%
